Source: ChEMBL document CHEMBL1136304, “Synthesis and structure-activity relationships of thieno[2,3-d]pyrimidine-2,4-dione derivatives as potent GnRH receptor antagonists” (Bioorg Med Chem Lett, 2003)

target: T1, Gonadotropin-releasing hormone receptor (Rattus norvegicus, UniProt P30969); experiment: Binding affinity towards rat Gonadotropin-releasing hormone receptor; details: not given
T1 sequence (P30969 whole entry): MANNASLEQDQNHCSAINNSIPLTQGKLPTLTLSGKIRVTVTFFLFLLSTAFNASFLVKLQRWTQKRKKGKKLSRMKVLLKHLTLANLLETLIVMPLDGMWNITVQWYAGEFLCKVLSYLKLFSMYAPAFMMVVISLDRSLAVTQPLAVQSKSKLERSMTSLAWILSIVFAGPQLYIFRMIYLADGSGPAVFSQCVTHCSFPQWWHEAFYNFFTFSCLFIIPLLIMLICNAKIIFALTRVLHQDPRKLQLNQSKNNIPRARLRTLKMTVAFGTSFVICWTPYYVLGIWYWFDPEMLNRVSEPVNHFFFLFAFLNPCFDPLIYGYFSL

SMILES | IC50
Cc1cc(-c2c(OCC[C@@H]3CCN3)c3cc(C(=O)Nc4ccncn4)c(Cl)cc3[nH]c2=O)cc(C)c1C | 4 nM

target: T2, Gonadotropin-releasing hormone receptor (Homo sapiens, UniProt P30968); experiment: Binding affinity towards human gonadotropin-releasing hormone receptor; details: not given
T2 sequence (P30968 whole entry): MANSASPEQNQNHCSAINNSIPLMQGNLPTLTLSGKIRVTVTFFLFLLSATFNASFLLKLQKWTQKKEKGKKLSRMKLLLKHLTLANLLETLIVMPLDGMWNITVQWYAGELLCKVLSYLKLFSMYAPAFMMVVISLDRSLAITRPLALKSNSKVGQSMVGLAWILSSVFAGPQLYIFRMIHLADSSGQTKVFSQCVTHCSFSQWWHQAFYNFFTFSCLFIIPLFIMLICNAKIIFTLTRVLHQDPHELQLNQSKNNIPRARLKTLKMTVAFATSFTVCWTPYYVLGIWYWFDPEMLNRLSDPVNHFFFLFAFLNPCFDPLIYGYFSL
Summary of the method: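 Cloned human GnRH receptor stably expressed in HEK293 cells, binding measured in a 96-well filtration format. Results expressed as Ki. Key compounds were run in 3–8 independent experiments.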

SMILES | Ki
CN(CCc1ccccc1)Cc1c(-c2ccc([N+](=O)[O-])cc2)sc2c1c(=O)n(-c1ccccc1)c(=O)n2Cc1c(F)cccc1F | 170 nM
CN(Cc1ccccc1)Cc1c(-c2ccc(NC(=O)C(F)(F)F)cc2)sc2c1c(=O)n(-c1ccccc1)c(=O)n2Cc1c(F)cccc1F | 16 nM
CN(C)Cc1c(-c2ccc([N+](=O)[O-])cc2)sc2c1c(=O)n(-c1ccccc1)c(=O)n2Cc1c(F)cccc1F | 640 nM
CN(Cc1ccccc1)Cc1c(-c2ccc([N+](=O)[O-])cc2)sc2c1c(=O)n(-c1ccccc1)c(=O)n2Cc1c(F)cccc1F | 180 nM
CC(C)C(=O)Nc1ccc(-c2sc3c(c2CN(C)Cc2ccccc2)c(=O)n(-c2ccccc2)c(=O)n3Cc2c(F)cccc2F)cc1 | 2.9 nM
CC(C)Nc1ccc(-c2sc3c(c2CN(C)Cc2ccccc2)c(=O)n(-c2ccccc2)c(=O)n3Cc2c(F)cccc2F)cc1 | 88 nM
CN(Cc1ccccc1)Cc1c(-c2ccc(N(C)C)cc2)sc2c1c(=O)n(-c1ccccc1)c(=O)n2Cc1c(F)cccc1F | 61 nM
CN(Cc1ccccn1)Cc1c(-c2ccc([N+](=O)[O-])cc2)sc2c1c(=O)n(-c1ccccc1)c(=O)n2Cc1c(F)cccc1F | 9 nM
CN(Cc1ccccc1)Cc1c(-c2ccc(N)cc2)sc2c1c(=O)n(-c1ccccc1)c(=O)n2Cc1c(F)cccc1F | 36 nM
O=c1c2c(CN3CCNCC3)c(-c3ccc([N+](=O)[O-])cc3)sc2n(Cc2c(F)cccc2F)c(=O)n1-c1ccccc1 | 460 nM
CC(=O)Nc1ccc(-c2sc3c(c2CN(C)Cc2ccccc2)c(=O)n(-c2ccccc2)c(=O)n3Cc2c(F)cccc2F)cc1 | 4.1 nM
CCNc1ccc(-c2sc3c(c2CN(C)Cc2ccccc2)c(=O)n(-c2ccccc2)c(=O)n3Cc2c(F)cccc2F)cc1 | 11 nM
CN(Cc1ccccc1)Cc1c(-c2ccc(NC(=O)CN)cc2)sc2c1c(=O)n(-c1ccccc1)c(=O)n2Cc1c(F)cccc1F | 150 nM
CN(Cc1ccccc1)Cc1c(-c2ccc(NC(=O)CCCN)cc2)sc2c1c(=O)n(-c1ccccc1)c(=O)n2Cc1c(F)cccc1F | 300 nM
CC(C)CNc1ccc(-c2sc3c(c2CN(C)Cc2ccccc2)c(=O)n(-c2ccccc2)c(=O)n3Cc2c(F)cccc2F)cc1 | 17 nM
C[C@H](N)C(=O)Nc1ccc(-c2sc3c(c2CN(C)Cc2ccccc2)c(=O)n(-c2ccccc2)c(=O)n3Cc2c(F)cccc2F)cc1 | 43 nM
CCN(CC)CCN(C)Cc1c(-c2ccc([N+](=O)[O-])cc2)sc2c1c(=O)n(-c1ccccc1)c(=O)n2Cc1c(F)cccc1F | 76 nM
CCCCN(C)Cc1c(-c2ccc([N+](=O)[O-])cc2)sc2c1c(=O)n(-c1ccccc1)c(=O)n2Cc1c(F)cccc1F | 270 nM
CN(CCc1ccccn1)Cc1c(-c2ccc([N+](=O)[O-])cc2)sc2c1c(=O)n(-c1ccccc1)c(=O)n2Cc1c(F)cccc1F | 0.6 nM
COCCN(C)Cc1c(-c2ccc([N+](=O)[O-])cc2)sc2c1c(=O)n(-c1ccccc1)c(=O)n2Cc1c(F)cccc1F | 170 nM
CN(Cc1ccccc1)Cc1c(-c2ccc(NC(=O)CCN)cc2)sc2c1c(=O)n(-c1ccccc1)c(=O)n2Cc1c(F)cccc1F | 360 nM
CC(C)CC(N)C(=O)Nc1ccc(-c2sc3c(c2CN(C)Cc2ccccc2)c(=O)n(-c2ccccc2)c(=O)n3Cc2c(F)cccc2F)cc1 (single isomer, unassigned) | 58 nM

test system: not listed separately; experiment: Partition coefficient (logP); assay type: physicochemical; details: octanol/water

SMILES | logP
CONC(=O)Nc1ccc(-c2sc3c(c2CN(C)Cc2ccccc2)c(=O)n(-c2ccccc2)c(=O)n3Cc2c(F)cccc2F)cc1 [SUFUGOLIX] | 6.5

test system: not listed separately; experiment: pKa value was determined; assay type: physicochemical; details: not given

SMILES | pKa
CONC(=O)Nc1ccc(-c2sc3c(c2CN(C)Cc2ccccc2)c(=O)n(-c2ccccc2)c(=O)n3Cc2c(F)cccc2F)cc1 [SUFUGOLIX] | 5
